The target of assay [1] is Estrogen receptor beta (Homo sapiens) (UniProt Q92731). Nature of the assay: Displacement of [3H]estradiol from human recombinant ERbeta after 16 hrs by liquid scintillation counting relative to estradiol. Summed up:
(§1)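 Recombinant human ERα or ERβ (0.9 nM) was incubated with 9 nM [2,4,6,7-³H]-E2 and test compound (10^-9 to 10^-5 M) at 4 °C, for 18 h per methods (16 h per table footnote). Nonspecific binding was set with 6 μM E2. Complexes were bound to hydroxyapatite in Tris pH 7.5, washed four times, and counted by liquid scintillation. Runs were in triplicate. RBA = IC50(E2)/IC50(compound) × 100.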

Assay [2] has as its target T1, Estrogen receptor (Homo sapiens) (UniProt P03372).
T1 sequence (whole entry): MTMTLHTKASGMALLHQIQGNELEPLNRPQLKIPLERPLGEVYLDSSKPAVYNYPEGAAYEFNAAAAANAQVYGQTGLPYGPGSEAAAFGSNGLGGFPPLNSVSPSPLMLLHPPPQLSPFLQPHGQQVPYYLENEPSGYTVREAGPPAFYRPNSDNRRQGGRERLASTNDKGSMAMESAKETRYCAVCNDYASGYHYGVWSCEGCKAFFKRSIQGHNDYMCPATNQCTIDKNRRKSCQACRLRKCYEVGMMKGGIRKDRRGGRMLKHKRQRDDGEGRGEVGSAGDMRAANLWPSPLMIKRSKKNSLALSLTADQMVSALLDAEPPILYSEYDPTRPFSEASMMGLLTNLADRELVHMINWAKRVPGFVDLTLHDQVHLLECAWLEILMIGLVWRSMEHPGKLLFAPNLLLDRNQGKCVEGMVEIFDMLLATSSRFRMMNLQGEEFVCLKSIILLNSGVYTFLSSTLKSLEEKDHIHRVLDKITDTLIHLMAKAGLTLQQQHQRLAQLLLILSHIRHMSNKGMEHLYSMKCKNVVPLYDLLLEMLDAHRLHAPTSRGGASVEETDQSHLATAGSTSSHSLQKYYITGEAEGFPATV
Nature of the assay: Displacement of [3H]estradiol from human recombinant ERalpha after 16 hrs by liquid scintillation counting relative to estradiol. Summed up: as §1
(In a radioligand displacement assay an active substance lowers the binding of a labelled ligand.)

Assay [3] relates to 17β-HSD1 (Homo sapiens). Nature of the assay: Displacement of [3H]estrone human recombinant 17beta-HSD1 expressed in Escherichia coli BL21 (DE3)-RIL at 0.6 uM by scintillation counting in presence of NADPH.
Assay [4] has as its system 17β-HSD1 (Homo sapiens). Kind of assay: Displacement of [3H]estrone human recombinant 17beta-HSD1 expressed in Escherichia coli BL21 (DE3)-RIL at 6 uM by scintillation counting in presence of NADPH.
Assay [5] concerns 17β-HSD2 (Homo sapiens). Kind of assay: Displacement of [3H]estradiol human recombinant 17beta-HSD2 expressed in Escherichia coli BL21 (DE3)-RIL at 0.6 uM by scintillation counting in presence of NAD+.
Assay [6] concerns 17β-HSD2 (Homo sapiens). Kind of assay: Displacement of [3H]estradiol human recombinant 17beta-HSD2 expressed in Escherichia coli BL21 (DE3)-RIL at 6 uM by scintillation counting in presence of NAD+.
For assay [7], the system named is 17β-HSD2 (Homo sapiens). Kind of assay: Displacement of [3H]estradiol human recombinant 17beta-HSD2 expressed in Escherichia coli BL21 (DE3)-RIL at 60 uM by scintillation counting in presence of NAD+.

RBA, inhibition and Activity data for 36 compounds are collected here from ChEMBL document CHEMBL1649075, “Synthesis and biological evaluation of (6- and 7-phenyl) coumarin derivatives as selective nonsteroidal inhibitors of 17β-hydroxysteroid dehydrogenase type 1” (J Med Chem, 2011).

Active and inactive are the calls of the source. No cut-off for these calls is given here.

Sequence of Estrogen receptor beta (Homo sapiens) (Q92731 whole entry): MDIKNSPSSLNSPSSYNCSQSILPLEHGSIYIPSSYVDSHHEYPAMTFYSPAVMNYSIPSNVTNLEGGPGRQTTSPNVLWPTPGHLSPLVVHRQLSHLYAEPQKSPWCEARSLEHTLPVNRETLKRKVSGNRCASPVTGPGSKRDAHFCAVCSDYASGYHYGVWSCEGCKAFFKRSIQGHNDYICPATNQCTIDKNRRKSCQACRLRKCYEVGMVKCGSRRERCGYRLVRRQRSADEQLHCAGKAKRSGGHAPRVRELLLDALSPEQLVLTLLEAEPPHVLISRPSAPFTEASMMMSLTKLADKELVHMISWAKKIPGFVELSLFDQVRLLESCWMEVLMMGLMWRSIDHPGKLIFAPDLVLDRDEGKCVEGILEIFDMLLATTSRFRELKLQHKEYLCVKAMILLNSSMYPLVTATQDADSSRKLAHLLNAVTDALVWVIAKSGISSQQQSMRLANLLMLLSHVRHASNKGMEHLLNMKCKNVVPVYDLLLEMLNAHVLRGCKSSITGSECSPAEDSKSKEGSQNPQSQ

As for `C[C@]12CC[C@H]3C(=CCc4cc(O)ccc43)[C@@H]1CCC2=O`, the figures for the RBA in assay [1] and in assay [2] were 1.4% and 0.15%, respectively.

Take `COc1ccc(-c2ccc3oc(=O)ccc3c2)cc1`: the inhibition in the assay with 17β-HSD1 (Homo sapiens) [3] amounted to 7%; with 17β-HSD1 (Homo sapiens) [4], 26%.

Consider `CCOC(=O)c1cc2ccc(-c3ccc(Cl)cc3)cc2oc1=O`, for which the inhibition result in the assay on 17β-HSD1 (Homo sapiens) [3] and with 17β-HSD1 (Homo sapiens) [4] was “inactive” each time.

For `CC(=O)c1cc2cc(-c3ccccc3)ccc2oc1=O`, the inhibition result in the assay with 17β-HSD1 (Homo sapiens) [3] and in the assay on 17β-HSD1 (Homo sapiens) [4] was “inactive” throughout.

As for `O=c1ccc2ccc(-c3ccc(O)cc3)cc2o1`, the inhibition entry with 17β-HSD1 (Homo sapiens) [3] is “inactive”. Further, the inhibition in the assay on 17β-HSD1 (Homo sapiens) [4] amounted to 43%.

`CCOC(=O)c1cc2cc(-c3ccc(F)cc3)ccc2oc1=O`: the inhibition in the assay on 17β-HSD1 (Homo sapiens) [3] and in the assay on 17β-HSD1 (Homo sapiens) [4] was 21% each time.

Regarding `CC(=O)c1cc2ccc(-c3ccc(Cl)cc3)cc2oc1=O`, the inhibition with 17β-HSD1 (Homo sapiens) [3] was determined as 12%; with 17β-HSD1 (Homo sapiens) [4], 17%.

Consider `CC(=O)c1cc2cc(-c3ccc(Cl)cc3)ccc2oc1=O`, for which the inhibition result with 17β-HSD1 (Homo sapiens) [3] and in the assay with 17β-HSD1 (Homo sapiens) [4] was “inactive” each time.

As to `COc1ccc2cc(C(C)=O)c(=O)oc2c1`, the inhibition result in the assay with 17β-HSD2 (Homo sapiens) [5] and in the assay on 17β-HSD2 (Homo sapiens) [6] was “inactive” in each case. In addition, the values for the inhibition with 17β-HSD1 (Homo sapiens) [3] and in the assay with 17β-HSD1 (Homo sapiens) [4] were 23% and 25%, respectively.

Turning to `CCOC(=O)c1cc2cc(-c3ccc(Cl)cc3)ccc2oc1=O`, the values for the inhibition in the assay with 17β-HSD1 (Homo sapiens) [3] and in the assay with 17β-HSD1 (Homo sapiens) [4] were 10% and 14%, respectively.

In the case of `CCOC(=O)c1cc2cc(-c3ccc(OC)cc3)ccc2oc1=O`, the inhibition result with 17β-HSD1 (Homo sapiens) [3] is “inactive”. Moreover, the inhibition in the assay with 17β-HSD1 (Homo sapiens) [4] is 7%.

Take `O=c1ccc2ccc(-c3ccccc3)cc2o1`: in the assay on 17β-HSD1 (Homo sapiens) [3], the inhibition result is “inactive”. In addition, the inhibition in the assay on 17β-HSD1 (Homo sapiens) [4] amounted to 10%.

Consider `CCOC(=O)c1cc2ccc(-c3ccc(C)cc3)cc2oc1=O`, for which the values for the inhibition in the assay with 17β-HSD1 (Homo sapiens) [3] and in the assay on 17β-HSD1 (Homo sapiens) [4] were 11% and 9%, respectively.

On to `CC(=O)c1cc2cc(-c3ccc(F)cc3)ccc2oc1=O`, for which the results for the inhibition in the assay on 17β-HSD1 (Homo sapiens) [3] and in the assay on 17β-HSD1 (Homo sapiens) [4] were 15% and 59%, respectively.

For `CCOC(=O)c1cc2cc(Br)ccc2oc1=O`, the inhibition entry in the assay on 17β-HSD1 (Homo sapiens) [3] and in the assay on 17β-HSD1 (Homo sapiens) [4] was “inactive” throughout.

As to `Cc1ccc(-c2ccc3oc(=O)ccc3c2)cc1`, the inhibition entry in the assay on 17β-HSD1 (Homo sapiens) [3] and in the assay with 17β-HSD1 (Homo sapiens) [4] was “inactive” in each case.

With `O=c1ccc2ccc(OS(=O)(=O)C(F)(F)F)cc2o1`, the inhibition result with 17β-HSD1 (Homo sapiens) [3] was “inactive”. Also, the inhibition in the assay on 17β-HSD1 (Homo sapiens) [4] is 9%.

Regarding `CC(=O)c1cc2ccc(-c3ccc(F)cc3)cc2oc1=O`, the inhibition was 6% in the assay with 17β-HSD1 (Homo sapiens) [3] and 13% in the assay on 17β-HSD1 (Homo sapiens) [4].

With `O=c1ccc2cc(Br)ccc2o1`, the inhibition entry in the assay on 17β-HSD1 (Homo sapiens) [3] and in the assay on 17β-HSD1 (Homo sapiens) [4] was “inactive” each time.

In the case of `O=c1ccc2cc(-c3ccc(O)cc3)ccc2o1`, the values for the inhibition in the assay with 17β-HSD1 (Homo sapiens) [3] and in the assay with 17β-HSD1 (Homo sapiens) [4] were 4% and 30%, respectively.

Regarding `CC(=O)c1cc2cc(-c3ccc(C)cc3)ccc2oc1=O`, the inhibition entry with 17β-HSD1 (Homo sapiens) [3] and with 17β-HSD1 (Homo sapiens) [4] was “inactive” in each case.

For `CCOC(=O)c1cc2cc(-c3ccc(C)cc3)ccc2oc1=O`, the inhibition is 6% with 17β-HSD1 (Homo sapiens) [3] and 16% in the assay on 17β-HSD1 (Homo sapiens) [4].

In the case of `CCOC(=O)c1cc2ccc(-c3ccc(OC)cc3)cc2oc1=O`, the inhibition result in the assay with 17β-HSD1 (Homo sapiens) [3] was “inactive”. Besides, the inhibition with 17β-HSD1 (Homo sapiens) [4] turned out to be 1%.

In the case of `O=c1ccc2cc(-c3ccc(Cl)cc3)ccc2o1`, the inhibition entry in the assay on 17β-HSD1 (Homo sapiens) [3] was “inactive”. Also, in the assay on 17β-HSD1 (Homo sapiens) [4], the inhibition was found to be 10%.

As to `COc1ccc(-c2ccc3oc(=O)c(C(C)=O)cc3c2)cc1`, the inhibition result with 17β-HSD1 (Homo sapiens) [3] and in the assay on 17β-HSD1 (Homo sapiens) [4] was “inactive” each time.

`Cc1ccc(-c2ccc3ccc(=O)oc3c2)cc1`: the inhibition with 17β-HSD1 (Homo sapiens) [3] came to 10%; with 17β-HSD1 (Homo sapiens) [4], 29%.

Regarding `CC(=O)c1cc2ccc(-c3ccc(C)cc3)cc2oc1=O`, the inhibition with 17β-HSD1 (Homo sapiens) [3] was determined as 40%; with 17β-HSD1 (Homo sapiens) [4], 72%. Moreover, the inhibition result in the assay with 17β-HSD2 (Homo sapiens) [7] and in the assay with 17β-HSD2 (Homo sapiens) [6] was “inactive” each time.

For the compound `CCOC(=O)c1cc2ccc(OS(=O)(=O)C(F)(F)F)cc2oc1=O`, the inhibition entry in the assay on 17β-HSD1 (Homo sapiens) [3] and with 17β-HSD1 (Homo sapiens) [4] was “inactive” throughout.

In the case of `CCOC(=O)c1cc2cc(-c3ccccc3)ccc2oc1=O`, the inhibition entry in the assay on 17β-HSD1 (Homo sapiens) [3] was “inactive”. The inhibition in the assay with 17β-HSD1 (Homo sapiens) [4] was 21%.

For `CCOC(=O)c1cc2ccc(-c3ccccc3)cc2oc1=O`, in the assay on 17β-HSD1 (Homo sapiens) [3], the inhibition entry is “inactive”. For the same compound, the inhibition with 17β-HSD1 (Homo sapiens) [4] came to 7%.

Regarding `CC(=O)c1cc2ccc(-c3ccc(O)cc3)cc2oc1=O`, the inhibition entry in the assay with 17β-HSD2 (Homo sapiens) [5], in the assay with 17β-HSD2 (Homo sapiens) [7] and with 17β-HSD2 (Homo sapiens) [6] was “inactive” in each case. For the same compound, the inhibition with 17β-HSD1 (Homo sapiens) [3] amounted to 76%; with 17β-HSD1 (Homo sapiens) [4], 100%. The outcome in assay [1] and in assay [2] was inactive.

For `COc1ccc(-c2ccc3ccc(=O)oc3c2)cc1`, the inhibition entry in the assay on 17β-HSD1 (Homo sapiens) [3] is “inactive”. In addition, the inhibition with 17β-HSD1 (Homo sapiens) [4] was 10%.

Turning to `CC(=O)c1cc2ccc(OS(=O)(=O)C(F)(F)F)cc2oc1=O`, the inhibition result in the assay with 17β-HSD2 (Homo sapiens) [5] and in the assay on 17β-HSD2 (Homo sapiens) [6] was “inactive” throughout. Moreover, the values for the inhibition in the assay on 17β-HSD1 (Homo sapiens) [3] and in the assay with 17β-HSD1 (Homo sapiens) [4] were 60% and 100%, respectively. Further, the result in assay [1] and in assay [2] was inactive.

On to `O=c1ccc2ccc(-c3ccc(Cl)cc3)cc2o1`, for which the inhibition result with 17β-HSD1 (Homo sapiens) [3] is “inactive”. Moreover, the inhibition in the assay on 17β-HSD1 (Homo sapiens) [4] was determined as 9%.

Take `COc1ccc(-c2ccc3cc(C(C)=O)c(=O)oc3c2)cc1`: the inhibition result with 17β-HSD2 (Homo sapiens) [5], in the assay with 17β-HSD2 (Homo sapiens) [7] and with 17β-HSD2 (Homo sapiens) [6] was “inactive” in each case. Besides, the inhibition was 48% in the assay on 17β-HSD1 (Homo sapiens) [3] and 86% in the assay with 17β-HSD1 (Homo sapiens) [4]. The outcome in assay [1] and in assay [2] was inactive.

For `O=c1ccc2cc(-c3ccccc3)ccc2o1`, in the assay on 17β-HSD1 (Homo sapiens) [3], the inhibition entry was “inactive”. Besides, the inhibition with 17β-HSD1 (Homo sapiens) [4] was determined as 18%.

By inhibition is commonly meant the share of the control response that was lost under treatment.
